Data from ChEMBL document CHEMBL3244213, “Synthesis of angiotensin II antagonists by incorporating alpha-methylalanine or O-methylthreonine residues in angiotension II analogues” (J Med Chem, 1977).
The source made the active and inactive calls. No cut-off for these calls is given here. Non-standard residues stand in square brackets, D forms with d. Residues, ends and D or L forms follow the SMILES beside them. Sar = CNCC(=O)O

What was measured:
Rattus norvegicus [1] = experiment: In vivo agonist activity at angiotensin 2 receptor in ganglion-blocked vagotomized rat assessed as pressor activity administered as single bolus dose relative to angiotensin-2; assay type: functional
Summary of the method: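 Vagotomized, ganglion-blocked rats; analogue given as a single injection and pressor response expressed as percent of angiotensin II ([Asp1,Ile5]angiotensin II = 100).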

Felis catus [2] = species: Felis catus; experiment: Agonist activity at angiotensin 2 receptor in cat adrenal cortex assessed as secretory activity relative to angiotensin-2; assay type: tissue-based
Oryctolagus cuniculus [3] = species: Oryctolagus cuniculus; experiment: Antagonist at angiotensin 2 receptor in rabbit aorta assessed as duration of action at 1 uM/L treated for 5 mins after angiotensin-2 challenge
Summary of the method: (§1)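 Spirally cut rabbit aortic strips challenged with a standard 10^-9 M/L angiotensin II dose, then incubated with 10^-6 M/L analogue for 5 min; analogue washed out of the bath and angiotensin II response retested at 5, 30, 60, 120 and 180 min.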

Felis catus [4] = species: Felis catus; experiment: Agonist activity at angiotensin 2 receptor in cat adrenal medulla assessed as secretory activity relative to angiotensin-2; assay type: tissue-based
Rattus norvegicus [5] = experiment: In vivo agonist activity at angiotensin 2 receptor in ganglion-blocked vagotomized rat assessed as rise in blood pressure at 250 ng/kg/min compound infused for 30 mins; assay type: functional
Summary of the method: (§2)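 Vagotomized, ganglion-blocked rats given analogue by infusion (standard rate 250 ng/kg/min, some at 125 ng/kg/min); initial blood pressure rise recorded in mmHg over the 30-min infusion period.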

[6] = Competitive antagonist at angiotensin 2 receptor in rabbit aorta assessed as rightward shift in angiotensin-2 dose response curve for myotropic activity; assay type: tissue-based, Oryctolagus cuniculus
Oryctolagus cuniculus [7] = species: Oryctolagus cuniculus; experiment: Agonist activity at angiotensin 2 receptor in rabbit aorta assessed as myotropic activity relative to angiotensin-2; assay type: tissue-based
Summary of the method: (§3)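 Spirally cut isolated rabbit aortic strips; contractile (myotropic) activity of each analogue tested up to a maximum dose level of 10^-6 M/L.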

Oryctolagus cuniculus [8] = species: Oryctolagus cuniculus; experiment: Agonist activity at angiotensin 2 receptor in rabbit aorta assessed as myotropic activity up to 1 uM/L relative to angiotensin-2; assay type: tissue-based; summary of the method: as §3
Rattus norvegicus [9] = experiment: In vivo non-competitive antagonist activity at angiotensin 2 receptor in ganglion-blocked vagotomized rat assessed as angiotensin-2 dose ratio at 250 ng/kg/min administered as an infusion; assay type: functional
Summary of the method: (§4)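 Vagotomized, ganglion-blocked rats infused with analogue at 125 or 250 ng/kg/min; antagonism of angiotensin II pressor response expressed as dose ratio.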

Oryctolagus cuniculus [10] = species: Oryctolagus cuniculus; experiment: Non-competitive antagonist at angiotensin 2 receptor in rabbit aorta assessed as inhibition of angiotensin-2 induced myotropic activity at > 1 uM/L; assay type: tissue-based
Rattus norvegicus [11] = experiment: In vivo agonist activity at angiotensin 2 receptor in ganglion-blocked vagotomized rat assessed as rise in blood pressure at 250 ng/kg/min compound infused for 10 mins; assay type: functional
Rattus norvegicus [12] = experiment: In vivo agonist activity at angiotensin 2 receptor in ganglion-blocked vagotomized rat assessed as rise in blood pressure at 250 ng/kg/min compound infused for 3 mins; assay type: functional
Rattus norvegicus [13] = experiment: In vivo non-competitive antagonist activity at angiotensin 2 receptor in ganglion-blocked vagotomized rat assessed as angiotensin-2 dose ratio at 125 ng/kg/min administered as an infusion; assay type: functional; summary of the method: as §4
Rattus norvegicus [14] = experiment: In vivo agonist activity at angiotensin 2 receptor in ganglion-blocked vagotomized rat assessed as rise in blood pressure at 125 ng/kg/min compound infused for 3 mins; assay type: functional
Rattus norvegicus [15] = experiment: In vivo agonist activity at angiotensin 2 receptor in ganglion-blocked vagotomized rat assessed as rise in blood pressure at 125 ng/kg/min compound infused for 30 mins; assay type: functional; summary of the method: as §2
[16] = Retardation factor of the compound using n-BuOH-AcOH-water at ratio of 4:1:5 as solvent system by thin layer chromatography; assay type: physicochemical; conditions: buffer
[17] = Retardation factor of the compound using n-BuOH-pyridine-water at ratio of 65:35:35 as solvent system by thin layer chromatography; assay type: physicochemical; conditions: buffer
[18] = Retardation factor of the compound using n-BuOH-pyridine-water at ratio of 10:2:5 as solvent system by thin layer chromatography; assay type: physicochemical; conditions: buffer
Rattus norvegicus [19] = experiment: In vivo agonist activity at angiotensin 2 receptor in ganglion-blocked vagotomized rat assessed as rise in blood pressure at 125 ng/kg/min compound infused for 10 mins; assay type: functional
[20] = Retardation factor of the compound using n-BuOH-pyridine-water at ratio of 65:35:65 as solvent system by thin layer chromatography; assay type: physicochemical; conditions: buffer
[21] = Retardation factor of the compound using n-PrOH-water at ratio of 2:1 as solvent system by thin layer chromatography; assay type: physicochemical; conditions: buffer
[22] = Retardation factor of the compound using n-BuOH-AcOH-water-pyridine at ratio of 30:6:24:20 as solvent system by thin layer chromatography; assay type: physicochemical; conditions: buffer
Oryctolagus cuniculus [23] = species: Oryctolagus cuniculus; experiment: Reversal antagonistic activity at angiotensin 2 receptor in rabbit aorta assessed as inhibition of angiotensin-2 induced myotropic activity at 1 uM/L measured at 1 hr following drug wash-out; assay type: tissue-based; summary of the method: as §1
[24] = Retardation factor of the compound using n-BuOH-AcOEt-AcOH-water at ratio of 1:1:1:1 as solvent system by thin layer chromatography; assay type: physicochemical; conditions: buffer
[25] = Retardation factor of the compound using n-BuOH-AcOH-water at ratio of 4:1:1 as solvent system by thin layer chromatography; assay type: physicochemical; conditions: buffer

Row | SMILES | TIME (Oryctolagus cuniculus [3]) | Rf [16] | Rf [17] | Rf [18] | Rf [20] | Rf [22] | Activity (Rattus norvegicus [1]) | Activity (Rattus norvegicus [5]) | pA2 [6] | Activity (Oryctolagus cuniculus [8]) | Ratio (Rattus norvegicus [9]) | inhibition (Oryctolagus cuniculus [10]) | Activity (Rattus norvegicus [11]) | Activity (Rattus norvegicus [12]) | Ratio (Rattus norvegicus [13]) | Activity (Rattus norvegicus [14]) | Activity (Rattus norvegicus [15]) | further results
1 | CC[C@H](C)[C@H](NC(=O)[C@H](Cc1ccc(O)cc1)NC(=O)[C@@H](NC(=O)[C@H](CCCN=C(N)N)NC(=O)CNC)C(C)C)C(=O)N[C@@H](Cc1c[nH]cn1)C(=O)N1CCC[C@H]1C(=O)N[C@H](C(=O)O)[C@@H](C)O (H-[Sar]RVYIHPT-OH) | 2 h | – | – | – | – | – | 0.6% | 9.2 mmHg | 8.79 | 0.5% | 26.91 | Active | 9.66 mmHg | 9.46 mmHg | – | – | – | Activity (Felis catus [2]): 1%; Activity (Felis catus [4]): 0.1%; Activity (Oryctolagus cuniculus [7]): 0.5%
2 | CC[C@H](C)[C@H](NC(=O)[C@H](Cc1ccc(O)cc1)NC(=O)[C@@H](NC(=O)CN(C)C(=O)CNC)C(C)C)C(=O)N[C@@H](Cc1c[nH]cn1)C(=O)N1CCC[C@H]1C(=O)N[C@H](C(=O)O)[C@@H](C)O (H-[Sar][Sar]VYIHPT-OH) | 3 h | 0.46 | 0.43 | 0.24 | – | 0.63 | 0% | 11.66 mmHg | 8.78 | 0% | 1.93 | Active | 7 mmHg | 3.16 mmHg | – | – | – | Rf [21]: 0.76; Rf [24]: 0.75
3 | CC[C@H](C)[C@H](NC(=O)[C@@H]1CCCN1C(=O)[C@H](Cc1c[nH]cn1)NC(=O)[C@@H](NC(=O)[C@H](Cc1ccc(O)cc1)NC(=O)[C@@H](NC(=O)[C@H](CCCN=C(N)N)NC(=O)CNC)C(C)C)[C@@H](C)CC)C(=O)O | 2 h | – | – | – | – | – | 1% | 14.81 mmHg | 9.17 | 1% | 27.79 | Active | 18.27 mmHg | 17.81 mmHg | – | – | – | –
4 | CC[C@H](C)[C@H](NC(=O)[C@H](Cc1ccc(O)cc1)NC(=O)[C@@H](NC(=O)[C@H](CCCN=C(N)N)NC(=O)CNC)C(C)C)C(=O)N[C@@H](Cc1c[nH]cn1)C(=O)N1CCC[C@H]1C(=O)N[C@@H](C)C(=O)O | 2 h | – | – | – | – | – | – | 17.44 mmHg | 8.61 | 0.5% | 7.92 | Active | 16.88 mmHg | 15.11 mmHg | – | – | – | –

The next lines start with results.

Row | TIME (Oryctolagus cuniculus [3]) | Rf [16] | Rf [17] | Rf [18] | Rf [20] | Rf [22] | SMILES | Activity (Rattus norvegicus [1]) | Activity (Rattus norvegicus [5]) | pA2 [6] | Activity (Oryctolagus cuniculus [8]) | Ratio (Rattus norvegicus [9]) | inhibition (Oryctolagus cuniculus [10]) | Activity (Rattus norvegicus [11]) | Activity (Rattus norvegicus [12]) | Ratio (Rattus norvegicus [13]) | Activity (Rattus norvegicus [14]) | Activity (Rattus norvegicus [15]) | further results
5 | 2 h | – | – | – | – | – | CC[C@H](C)[C@H](NC(=O)[C@H](Cc1ccc(O)cc1)NC(=O)[C@@H](NC(=O)[C@H](CCCNC(=N)N)NC(=O)CNC)C(C)C)C(=O)N[C@@H](Cc1cnc[nH]1)C(=O)N1CCC[C@H]1C(=O)N[C@H](C(=O)O)[C@@H](C)OC | 0.48% | 15.06 mmHg | 8.76 | 0.5% | 62.52 | Active | 15.88 mmHg | 13.82 mmHg | 11.65 | 5.25 mmHg | 8.75 mmHg | –
6 | 2 h | 0.35 | 0.25 | 0.08 | 0.25 | – | CC[C@H](C)[C@H](NC(=O)[C@@H]1CCCN1C(=O)[C@H](Cc1c[nH]cn1)NC(=O)[C@@H](NC(=O)[C@H](Cc1ccc(O)cc1)NC(=O)[C@@H](NC(=O)[C@H](CCCN=C(N)N)NC(=O)CNC)C(C)C)[C@@H](C)OC)C(=O)O (H-[Sar]RVYT(Me)HPI-OH) | 1.01% | 18.5 mmHg | 9.5 | 0.1% | 50 | Active | 18.83 mmHg | 19 mmHg | 24.15 | 11 mmHg | 19.8 mmHg | Activity (Rattus norvegicus [19]): 16.82 mmHg
7 | 1 h | 0.47 | 0.41 | 0.26 | 0.43 | 0.64 | CC[C@H](C)[C@H](NC(=O)[C@H](Cc1ccc(O)cc1)NC(=O)[C@@H](NC(=O)[C@H](CCCNC(=N)N)NC(=O)C(C)(C)N)C(C)C)C(=O)N[C@@H](Cc1cnc[nH]1)C(=O)N1CCC[C@H]1C(=O)NC(C)(C)C(=O)O | 0.24% | 14.33 mmHg | 7.22 | 0% | 3.4 | Active | 8.5 mmHg | 5.16 mmHg | – | – | – | Rf [21]: 0.83; inhibition (Oryctolagus cuniculus [23]): Active
8 | 2 h | 0.46 | 0.26 | – | 0.22 | 0.62 | CC[C@H](C)[C@H](NC(=O)[C@H](Cc1ccc(O)cc1)NC(=O)[C@@H](NC(=O)[C@H](CCCNC(=N)N)NC(=O)CNC)C(C)C)C(=O)N[C@@H](Cc1cnc[nH]1)C(=O)N1CCC[C@H]1C(=O)NC(C)(C)C(=O)O | 0.52% | 16.6 mmHg | 8.7 | 0% | 19.76 | Active | 13.16 mmHg | 11 mmHg | – | – | – | Rf [25]: 0.5
9 | 2 h | 0.28 | 0.18 | – | – | 0.47 | CNCC(=O)N[C@@H](CCCNC(=N)N)C(=O)N[C@H](C(=O)N[C@@H](Cc1ccc(O)cc1)C(=O)N[C@H](C(=O)N[C@@H](Cc1cnc[nH]1)C(=O)N1CCC[C@H]1C(=O)N[C@H](C(=O)O)[C@@H](C)OC)[C@@H](C)OC)C(C)C | 0.46% | – | 9.5 | 0% | – | Active | – | – | 32.73 | 8.33 mmHg | 14.5 mmHg | Activity (Rattus norvegicus [19]): 13 mmHg
